This is an account of results in ChEMBL document CHEMBL3259705, “Geranyl and neryl triazole bisphosphonates as inhibitors of geranylgeranyl diphosphate synthase” (Bioorg Med Chem, 2014).

The source made the active and inactive calls. The calls are words filed in the database; no cut-off is given here.

Experiment [1] can be described thus: Inhibition of recombinant GGTase 2 (unknown origin) using recombinant Rab1A and [3H]GGPP as substrate after 20 mins by liquid scintillation counting analysis in presence of recombinant REP-2. Also on record: species or system Homo sapiens. In outline:
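30 nM recombinant GGTase II with 2 µM His-tagged Rab1A (E. coli-expressed, Ni-NTA purified) and 1 µM REP-2 in HEPES buffer with MgCl2, DTT, NP-40. Started with 5 µM [3H]-GGPP, 20 min at 37 °C, ended with HCl/EtOH. Filtered on P-81 paper, washed and scintillation counted. Tested up to 1 mM.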

Experiment [2] deals with T1, Farnesyl pyrophosphate synthase (Homo sapiens) (UniProt P14324).
T1 sequence (whole entry): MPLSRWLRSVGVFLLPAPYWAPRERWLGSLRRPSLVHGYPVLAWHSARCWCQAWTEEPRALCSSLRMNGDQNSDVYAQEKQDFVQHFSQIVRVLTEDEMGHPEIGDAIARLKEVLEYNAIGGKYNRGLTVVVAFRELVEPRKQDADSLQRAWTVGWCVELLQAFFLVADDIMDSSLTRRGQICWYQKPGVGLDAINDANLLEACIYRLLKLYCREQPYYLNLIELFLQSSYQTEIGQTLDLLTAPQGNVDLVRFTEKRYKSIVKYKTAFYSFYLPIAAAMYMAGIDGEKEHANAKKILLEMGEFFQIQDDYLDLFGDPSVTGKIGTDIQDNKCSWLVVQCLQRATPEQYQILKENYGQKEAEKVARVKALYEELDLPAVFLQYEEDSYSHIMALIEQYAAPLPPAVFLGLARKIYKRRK
Nature of the experiment: Inhibition of FDPS in human RPMI-8226 cells assessed as disruption of Ras farnesylation after 48 hrs by western blot analysis. Type of experiment: cell-based. A general note: Immunoblotting shows a protein as a band on a membrane.

In experiment [3] the target is Protein farnesyltransferase (Homo sapiens, UniProt P49354+P49356). Nature of the experiment: Inhibition of recombinant FTase (unknown origin) assessed as decrease in prenylated fluorescent peptides level using dansyl-GCVLS and FPP as substrate after 1 hr by HPLC-fluorescence detection analysis. In kind it is protein-complex assay. In outline: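 3 nM recombinant FTase started reaction in pH 7.5 Tris buffer with DTT, 10 mM MgCl2, 10 µM ZnCl2, 0.04% DDM, plus 10 µM FPP and 5 µM dansyl-GCVLS. Run 1 h at 30 °C, stopped with acetonitrile/5% HCl, centrifuged. Prenylated peptide quantified by HPLC-fluorescence. IC50 taken from concentration-response curves.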

In experiment [4] the target is T2, Geranylgeranyl pyrophosphate synthase (Homo sapiens) (UniProt O95749).
T2 sequence (whole entry): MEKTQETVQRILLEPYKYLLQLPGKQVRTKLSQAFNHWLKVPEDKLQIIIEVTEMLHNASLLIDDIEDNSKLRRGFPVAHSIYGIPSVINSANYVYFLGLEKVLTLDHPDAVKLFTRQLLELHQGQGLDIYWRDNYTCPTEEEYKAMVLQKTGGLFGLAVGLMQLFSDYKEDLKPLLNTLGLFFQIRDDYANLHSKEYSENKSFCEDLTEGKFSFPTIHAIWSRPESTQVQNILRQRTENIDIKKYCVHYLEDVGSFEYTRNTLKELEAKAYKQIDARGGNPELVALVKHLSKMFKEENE
Nature of the experiment: Inhibition of GGDPS in human RPMI-8226 cells assessed as disruption of Rab6 geranylgeranylation at 10 uM after 48 hrs by western blot analysis. Type of experiment: cell-based. In outline:
(§1)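 RPMI-8226 human myeloma cells exposed 48 h to test agent. For Rap1a, RIPA whole-cell lysate probed with an antibody recognising only unmodified Rap1a, β-tubulin as loading control. Rab6 read from Triton X-114 aqueous versus detergent fractions, with β-tubulin for aqueous and calnexin for detergent loading. Equal protein by BCA, SDS-PAGE/immunoblot with ECL. Blots representative of two independent experiments.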

The target in experiment [5] is T2, Geranylgeranyl pyrophosphate synthase (Homo sapiens). In words: Inhibition of GGDPS in human RPMI-8226 cells assessed as disruption of Rap1a geranylgeranylation at 10 uM after 48 hrs by western blot analysis. In kind it is cell-based. The method in brief:
as §1

Experiment [6] concerns the target T3, Farnesyl pyrophosphate synthase (Homo sapiens, UniProt P14324).
T3 sequence (P14324 whole entry): T1 sequence (whole entry)
Nature of the experiment: Inhibition of recombinant FDPS (unknown origin) assessed as decrease in radiolabeld […] level using GPP and [14C]IPP as substrate treated with enzyme for 10 mins prior to substrate challenge for 30 mins by liquid scintillation counting analysis. In outline:
(§2)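 Enzyme (10 nM FDPS or 20 nM GGDPS) preincubated with compound 10 min at room temperature in 50 mM Tris-HCl pH 7.7, 20 mM MgCl2, 5 mM TCEP, 5 µg/mL BSA. Started with 10 µM GPP (FDPS) or 10 µM FPP (GGDPS) plus 10 µM [14C]-IPP; 37 °C, 30 min. Stopped with saturated NaCl, butanol-extracted, counted. IC50 from concentration-response curves.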

The target in experiment [7] is Geranylgeranyl transferase type I (Homo sapiens, UniProt P49354+P53609). In words: Inhibition of recombinant GGTase 1 (unknown origin) assessed as decrease in prenylated fluorescent peptides level using dansyl-GCVLS and GGPP as substrate after 1 hr by HPLC-fluorescence detection analysis. The method in brief: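 Reaction started by adding 12 nM recombinant GGTase I to pH 7.5 Tris buffer with DTT, 5 mM MgCl2, 50 µM ZnCl2, 10 mM KCl, 0.04% DDM, 10 µM GGPP and 7 µM dansyl-GCVLS. Incubated 1 h at 30 °C, then acid-acetonitrile quench. Prenylated peptide measured by HPLC with fluorescence. IC50 from concentration-response curves.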

The target in experiment [8] is T2, Geranylgeranyl pyrophosphate synthase (Homo sapiens). As to conditions: RPMI-8226, 1 uM.
For experiment [9] the target is unchanged. Particulars: RPMI-8226, 10 uM.
Experiment [10] shares this target. As to conditions: RPMI-8226, 1 uM. This is another data set of the same source.
For experiment [11] the target is unchanged. As to conditions: RPMI-8226, 10 uM. The source holds these as a separate data set.
For experiment [12] the target is unchanged. Particulars: RPMI-8226, 10 uM. The source holds these as a separate data set.
Experiment [13] shares this target. As to conditions: RPMI-8226, 10 uM. This is another data set of the same source.
For experiment [14] the target is unchanged. As to conditions: RPMI-8226, 1 uM. The source holds these as a separate data set.
In experiment [15] the target is T4, Geranylgeranyl pyrophosphate synthase (Homo sapiens, UniProt O95749).
T4 sequence (O95749 whole entry): T2 sequence (whole entry)
Nature of the experiment: Inhibition of recombinant GGDPS (unknown origin) assessed as decrease in radiolabeld GGPP level using FPP and [14C]IPP as substrate treated with enzyme for 10 mins prior to substrate challenge for 30 mins by liquid scintillation counting analysis. The method in brief:
as §2

The target of experiment [16] is T5, 3-hydroxy-3-methylglutaryl-coenzyme A reductase (Homo sapiens) (UniProt P04035).
T5 sequence (whole entry): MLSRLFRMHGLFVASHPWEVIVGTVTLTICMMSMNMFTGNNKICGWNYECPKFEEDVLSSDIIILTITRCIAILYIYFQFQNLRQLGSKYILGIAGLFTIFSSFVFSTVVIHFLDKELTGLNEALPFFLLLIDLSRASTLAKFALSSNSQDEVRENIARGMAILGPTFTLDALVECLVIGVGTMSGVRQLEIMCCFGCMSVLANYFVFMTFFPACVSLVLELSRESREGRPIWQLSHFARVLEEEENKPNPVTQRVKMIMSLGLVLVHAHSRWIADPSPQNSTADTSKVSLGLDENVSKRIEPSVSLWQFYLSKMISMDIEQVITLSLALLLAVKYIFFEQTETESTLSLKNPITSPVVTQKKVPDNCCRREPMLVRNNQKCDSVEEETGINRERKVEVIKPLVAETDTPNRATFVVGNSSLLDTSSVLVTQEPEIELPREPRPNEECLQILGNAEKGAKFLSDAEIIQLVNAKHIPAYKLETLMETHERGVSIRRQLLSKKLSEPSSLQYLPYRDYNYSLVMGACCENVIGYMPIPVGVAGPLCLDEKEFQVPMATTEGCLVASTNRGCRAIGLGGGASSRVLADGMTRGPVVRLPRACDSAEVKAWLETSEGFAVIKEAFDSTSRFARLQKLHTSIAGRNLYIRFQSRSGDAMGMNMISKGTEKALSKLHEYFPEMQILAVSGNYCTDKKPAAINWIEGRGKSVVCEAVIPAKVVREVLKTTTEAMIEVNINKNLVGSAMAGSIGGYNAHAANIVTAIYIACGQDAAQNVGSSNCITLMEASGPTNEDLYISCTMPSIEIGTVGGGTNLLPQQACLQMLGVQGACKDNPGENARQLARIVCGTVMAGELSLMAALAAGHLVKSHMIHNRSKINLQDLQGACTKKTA
Nature of the experiment: Inhibition of HMG-coA reductase in human RPMI-8226 cells assessed as disruption of Rap1a geranylgeranylation at 10 uM after 48 hrs by western blot analysis in presence of 1 mM mevalonate. In kind it is cell-based. In outline:
(§3)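 RPMI-8226 cells held 48 h with 10 µM inhibitor, with or without isoprenoid add-back (1 mM mevalonate, 10 µM FPP or 10 µM GGPP). RIPA whole-cell lysate immunoblotted with an antibody detecting only unmodified Rap1a, β-tubulin as loading control. Protein equalised by BCA. Two independent experiments.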

For experiment [17], the target named is T5, 3-hydroxy-3-methylglutaryl-coenzyme A reductase (Homo sapiens). In words: Inhibition of HMG-coA reductase in human RPMI-8226 cells assessed as disruption of Rap1a geranylgeranylation at 10 uM after 48 hrs by western blot analysis. In kind it is cell-based. The method in brief: as §3
The target is the same in experiment [18]. Nature of the experiment: Inhibition of HMG-coA reductase in human RPMI-8226 cells assessed as disruption of Rap1a geranylgeranylation at 10 uM after 48 hrs by western blot analysis in presence of 10 uM GGPP. In kind it is cell-based. The method in brief:
as §3

`CC(C)=CCCC(C)=CCn1cc(CC(P(=O)(O)O)P(=O)(O)O)nn1` (mixture of isomers): the IC50 in [1] was greater than 1000 µM; in experiment [3], 500 µM; in experiment [6] it was 84 µM; in [7], 200 µM. Moreover, the inhibition entry in [2] was “inactive”. For the same molecule, the “disruption of Rab6 geranylgeranylation (active/not active)” value in [4] is “Active”. The “disruption of Rap1a geranylgeranylation (active/not active)” value in experiment [5] was “Active”. The inhibition result in experiment [8], in experiment [9] and in experiment [10] was “Active” throughout.
As to `CC(C)=CCC/C(C)=C\Cn1cc(CC(P(=O)(O)O)P(=O)(O)O)nn1`, the IC50 is greater than 1000 µM in experiment [1], 400 µM in [3], 79 µM in experiment [6] and 500 µM in experiment [7]. Moreover, the inhibition result in experiment [11] and in experiment [2] was “inactive” each time. The “disruption of Rab6 geranylgeranylation (active/not active)” value in experiment [4] is “Active”. Further, in experiment [5], the “disruption of Rap1a geranylgeranylation (active/not active)” value was “Active”. In addition, the inhibition entry in experiment [12], in experiment [8], in [9], in experiment [13], in [10] and in experiment [14] was “Active” throughout.
On to `CC(C)=CCC/C(C)=C/CC(C/C=C(\C)CCC=C(C)C)(P(=O)(O)O)P(=O)(O)O`, for which, in experiment [2], the inhibition result was “inactive”. The “disruption of Rab6 geranylgeranylation (active/not active)” value in [4] was “Active”. The “disruption of Rap1a geranylgeranylation (active/not active)” value in [5] was “Active”. The inhibition result in experiment [9] was “Active”.
Consider `CC(C)=CCC[C@@]1(C)O[C@@H]1Cn1cc(CC(P(=O)(O)O)P(=O)(O)O)nn1` (racemic), for which the IC50 in experiment [1] is greater than 1000 µM; in [15] it was 23 µM; in [3], 400 µM; in experiment [6], 33 µM; in experiment [7], 500 µM. Besides, the inhibition result in experiment [2] is “inactive”. In addition, the “disruption of Rab6 geranylgeranylation (active/not active)” value in experiment [4] was “inactive”. Besides, in experiment [5], the “disruption of Rap1a geranylgeranylation (active/not active)” value was “inactive”.
For the molecule `CC(C)=CCC[C@]1(C)O[C@@H]1Cn1cc(CC(P(=O)(O)O)P(=O)(O)O)nn1` (racemic), the IC50 was greater than 1000 µM in experiment [1]; 17 µM in experiment [15]; 340 µM in experiment [3]; 47 µM in experiment [6]; 300 µM in experiment [7]. For the same molecule, the inhibition entry in experiment [2] was “inactive”. In experiment [4], the “disruption of Rab6 geranylgeranylation (active/not active)” value was “inactive”. The “disruption of Rap1a geranylgeranylation (active/not active)” value in [5] was “inactive”.
Turning to `CC(C)=CCC/C(C)=C/Cn1cc(CC(P(=O)(O)O)P(=O)(O)O)nn1`, the half-inhibitory concentration (IC50) is greater than 1000 µM in [1], greater than 500 µM in experiment [3], 57 µM in [6] and 340 µM in experiment [7]. For the same molecule, the inhibition entry in experiment [2], in [8], in [9] and in experiment [10] was “inactive” throughout. In addition, the “disruption of Rap1a geranylgeranylation (active/not active)” value in experiment [5] was “Active”.
Take `CC[C@H](C)C(=O)O[C@H]1C[C@@H](C)C=C2C=C[C@H](C)[C@H](CC[C@@H]3C[C@@H](O)CC(=O)O3)[C@H]21`: the inhibition result in experiment [16] and in experiment [18] was “inactive” throughout. Further, in experiment [17], the inhibition result is “Active”.

One may read the IC50 as the concentration needed to halve the response being measured.
